In brackets after ≈: the same amount, converted by molar mass.
Key:
[1] = tested on: Mycobacterium tuberculosis; test: Antitubercular activity against Mycobacterium tuberculosis H37Rv by MABA assay; type: functional
Summary of the method: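 Actives re-tested at lower concentrations against H37Rv (ATCC 27294) in BACTEC 12B medium by Microplate Alamar Blue Assay. MIC taken as lowest concentration giving […] fluorescence reduction versus controls; rifampin reference.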

Escherichia coli = test: Antibacterial activity against Escherichia coli at 50 to 100 uM after 24 hrs by well diffusion method; type: functional
Summary of the method: (§1)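 Nutrient agar plates with 10 mm wells cut by cork borer; 24-h subcultured bacteria swabbed on. Compounds dissolved in chloroform, 50 to 100 μM added to wells, gentamycin as standard. Incubated 24 h at 24–28 °C; inhibition zone diameter measured and converted to percent inhibition.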

Pseudomonas aeruginosa = test: Antibacterial activity against Pseudomonas aeruginosa at 50 to 100 uM after 24 hrs by well diffusion method; type: functional; summary of the method: as §1
Staphylococcus aureus = test: Antibacterial activity against Staphylococcus aureus at 50 to 100 uM after 24 hrs by well diffusion method; type: functional; summary of the method: as §1
[2] = Cytotoxicity against Vero-C1008 cells at 6.25 to 50 ug/mL by neutral red uptake assay; type: cell-based; conditions: chlorocebus sabaeus
Summary of the method: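 Vero-C-1008 cells exposed to 6.25 to 50 μg/mL compound; viability read by neutral red uptake.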

Salmonella typhi = test: Antibacterial activity against Salmonella typhi at 50 to 100 uM after 24 hrs by well diffusion method; type: functional, Salmonella enterica subsp. enterica serovar Typhi; set-up: unit not given here; summary of the method: as §1

Row | Compound | MIC [1] [µg/mL] | inhibition zone (Escherichia coli) [mm] | inhibition zone (Pseudomonas aeruginosa) [mm] | inhibition zone (Staphylococcus aureus) [mm] | Activity [2] | Inhibition (Salmonella typhi) | inhibition (Escherichia coli) [%] | inhibition (Pseudomonas aeruginosa) [%] | inhibition (Staphylococcus aureus) [%] | inhibition (Salmonella typhi; Salmonella enterica subsp. enterica serovar Typhi) [%]
1 | O=C(CCl)NNC(=O)CSc1nnc(Cc2csc(NC(=O)CCl)n2)n1NC(=O)c1cccc([N+](=O)[O-])c1 | < 6.25 | 12 | 16 | 14 | Non-toxic | 18 |  |  |  | 
2 | O=C(O)CCNc1nc(Cc2nnc(SCC(=O)NNC(=O)c3ccccc3)n2NC(=O)c2ccc(Cl)cc2)cs1 | < 6.25 | 19 | 25 | 18 | Non-toxic | 23 |  |  |  | 
3 | O=C(CSc1nnc(Cc2csc(NC(=O)c3ccccc3)n2)n1NC(=O)c1ccc(Cl)cc1)NNC(=O)c1ccccc1 | < 6.25 | 18 | 24 | 19 | Non-toxic | 18 |  |  |  | 
4 | COC(=O)CSc1nnc(Cc2csc(NC(=O)c3ccccc3)n2)n1NC(=O)c1ccc(Cl)cc1 | < 6.25 | 20 | 22 | 22 | Non-toxic | 16 |  |  |  | 
5 | CC(=O)Nc1nc(Cc2nnc(SCSc3nnc(Cc4csc(NC(C)=O)n4)n3NC(=O)c3cccc([N+](=O)[O-])c3)n2NC(=O)c2cccc([N+](=O)[O-])c2)cs1 | < 6.25 | 26 | 32 | 27 | Non-toxic | 26 |  |  |  | 
6 | CO[C@H]1/C=C/O[C@@]2(C)Oc3c(C)c(O)c4c(O)c(c(/C=N/N5CCN(C)CC5)c(O)c4c3C2=O)NC(=O)/C(C)=C\C=C\[C@H](C)[C@H](O)[C@@H](C)[C@@H](O)[C@@H](C)[C@H](OC(C)=O)[C@@H]1C [RIFAMPIN] | 0.015 (≈ 0.0182 µM) |  |  |  |  |  |  |  |  | 
7 | CC(=O)Nc1nc(Cc2nnc(SCC(=O)NNC(=O)c3ccccc3)n2NC(=O)c2cccc([N+](=O)[O-])c2)cs1 | < 6.25 | 30 | 30 | 32 | Non-toxic | 27 |  |  |  | 
8 | O=C(Nc1nc(Cc2nnc(SCSc3nnc(Cc4csc(NC(=O)c5ccccc5)n4)n3NC(=O)c3ccc(Cl)cc3)n2NC(=O)c2ccc(Cl)cc2)cs1)c1ccccc1 | < 6.25 | 20 | 27 | 29 | Non-toxic | 12 |  |  |  | 
9 | CC(=O)Nc1nc(Cc2nnc(SCc3nnc(S)n3N)n2NC(=O)c2ccc(Cl)cc2)cs1 | < 6.25 | 23 | 21 | 28 | Non-toxic | 18 |  |  |  | 
10 | CC(=O)Nc1nc(Cc2nnc(SCC(=O)NNC(=O)c3ccccc3)n2NC(=O)c2ccc(Cl)cc2)cs1 | < 6.25 | 20 | 22 | 28 | Non-toxic | 17 |  |  |  | 
11 | CC(=O)NNC(=O)CSc1nnc(Cc2csc(NC(=O)CCl)n2)n1NC(=O)c1ccc(Cl)cc1 | < 6.25 | 24 | 21 | 25 | Non-toxic | 22 |  |  |  | 
12 | Nn1c(S)nnc1CSc1nnc(Cc2csc(NCCC(=O)O)n2)n1NC(=O)c1ccc(Cl)cc1 | < 6.25 | 19 | 24 | 21 | Non-toxic | 23 |  |  |  | 
13 | O=C(O)CCNc1nc(Cc2nnc(SCSc3nnc(Cc4csc(NCCC(=O)O)n4)n3NC(=O)c3ccc(Cl)cc3)n2NC(=O)c2ccc(Cl)cc2)cs1 | < 6.25 | 22 | 29 | 21 | Non-toxic | 20 |  |  |  | 
14 | O=C(O)CCNc1nc(Cc2nnc(SCC(=O)NNC(=O)CCl)n2NC(=O)c2cccc([N+](=O)[O-])c2)cs1 | < 6.25 | 24 | 26 | 24 | Non-toxic | 24 |  |  |  | 
15 | CC(=O)NNC(=O)CSc1nnc(Cc2csc(NC(=O)c3ccccc3)n2)n1NC(=O)c1ccc(Cl)cc1 | < 6.25 | 21 | 24 | 26 | Non-toxic | 19 |  |  |  | 
16 | CC(=O)Nc1nc(Cc2nnc(SCC(=O)NNC(=O)CCl)n2NC(=O)c2cccc([N+](=O)[O-])c2)cs1 | < 6.25 | 18 | 18 | 12 | Non-toxic | 14 |  |  |  | 
17 | CC(=O)Nc1nc(Cc2nnc(SCC#N)n2NC(=O)c2cccc([N+](=O)[O-])c2)cs1 | < 6.25 | 20 | 26 | 22 | Non-toxic | 21 |  |  |  | 
18 | COC(=O)CSc1nnc(Cc2csc(NC(C)=O)n2)n1NC(=O)c1cccc([N+](=O)[O-])c1 | < 6.25 | 20 | 22 | 24 | Non-toxic | 18 |  |  |  | 
19 | O=C(CCl)NNC(=O)CSc1nnc(Cc2csc(NC(=O)c3ccccc3)n2)n1NC(=O)c1cccc([N+](=O)[O-])c1 | < 6.25 | 18 | 11 | 14 | Non-toxic | 12 |  |  |  | 
20 | Nn1c(S)nnc1CSc1nnc(Cc2csc(NC(=O)CCl)n2)n1NC(=O)c1ccc(Cl)cc1 | < 6.25 | 22 | 20 | 27 | Non-toxic | 20 |  |  |  | 
21 | O=C(CCl)Nc1nc(Cc2nnc(SCSc3nnc(Cc4csc(NC(=O)CCl)n4)n3NC(=O)c3ccc(Cl)cc3)n2NC(=O)c2ccc(Cl)cc2)cs1 | < 6.25 | 29 | 28 | 23 | Non-toxic | 18 |  |  |  | 
22 | O=C(CCl)NNC(=O)CSc1nnc(Cc2csc(NC(=O)c3ccccc3)n2)n1NC(=O)c1ccc(Cl)cc1 | < 6.25 | 19 | 23 | 26 | Non-toxic | 22 |  |  |  | 
23 | NNC(=O)CSc1nnc(Cc2csc(NCCC(=O)O)n2)n1NC(=O)c1ccc(Cl)cc1 | < 6.25 | 18 | 26 | 23 | Non-toxic | 22 |  |  |  | 
24 | Nn1c(S)nnc1Cc1csc(NC(=O)CCl)n1 |  | 14 | 17 | 18 | Non-toxic | 12 |  |  |  | 
25 | O=C(CCl)NNC(=O)CSc1nnc(Cc2csc(NC(=O)CCl)n2)n1NC(=O)c1ccc(Cl)cc1 | < 6.25 | 18 |  | 24 | Non-toxic |  |  |  |  | 
26 | GENTAMICIN |  |  |  |  |  |  | 31 | 35 | 34 | 30
27 | COC(=O)CSc1nnc(Cc2csc(NCCC(=O)O)n2)n1NC(=O)c1cccc([N+](=O)[O-])c1 | < 6.25 |  | 22 | 22 | Non-toxic | 20 |  |  |  | 
28 | O=C(O)CCNc1nc(Cc2nnc(SCC(=O)NNC(=O)CCl)n2NC(=O)c2ccc(Cl)cc2)cs1 | < 6.25 |  |  |  | Non-toxic |  |  |  |  | 
